In the RNAGym collection of RNA variant scans (doi:10.1038/s41586-018-0170-7):

B1: tRNA (parent)
chain: GUUCCGUUGGCGUAAUGGUAACGCGUCUCCCUCCUAAGGAGAAGACUGCGGGUUCGAGUCCCGUACGGAACG

Variants of: B1
Assay: yeast fitness, log relative to wild type (ln ratio); higher = fitter; tRNA-Arg(CCU), competitive growth, 37 C, 1 M NaCl
How it was run: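 BY4742 cells without the chromosomal tRNA-Arg(CCU) gene carried a combinatorial variant library on a HIS3 centromeric plasmid, from two independent transformations. After 4 generations in SC-HIS at 30 °C, pools spent ~6.5 generations (~26.5 h) in SC-HIS 1M NaCl at 37 °C, giving three outputs per input, and 125 bp paired-end Illumina reads counted the variants. Fitness is the natural log of each genotype's generations over the wild type's, with generations taken as OD-scaled log2 output/input frequency weighted by inverse variance across replicates.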

Point of comparison: AUUCCAUUGGCGUAAUGGUAACGCGUCUCCCUCCUAAGGAGACGAUUGCGGGUUCGAGUCCCGUACGGAGCG, “yeast fitness (ln)” value -0.188. Against it:
- GCUCCAUUGGCGUAAUGGUAACGCGUUUCCCUCCUAAGGAGAAGACUGCGGGUUCGAGUCCCGUAUGGGUUG — lower, -0.386
- GCUCCGUUGGCGUAAUGGUAACGCGUUUCCCUCCUAAGGAGAAGAUUGCGGGUUCGAGUCCCGUACGGGACG — lower, -0.319
- GGUCCAUUGGCGUAAUGGUAACGCGUCUCCCUCCUAAGGAGAAGAUUGCGGGUUCGAGUCCCGUAAGGAGCG — higher, -0.056
- AUUCCGUUGGCGUAAUGGUAACGCGUCUCCCUCCUAAGGAGACGAUUGCGGGUUCGAGUCCCGUAUGGGGUG — lower, -0.263
- ACUCCUUUGGCGUAAUGGUAACGCGUCUCCCUCCUAAGGAGACGAUUGCGGGUUCGAGUCCCGUAUGGAUCG — higher, -0.167
- GGUCCUUUGGCGUAAUGGUAACGCGUUUCCCUCCUAAGGAGACGAUUGCGGGUUCGAGUCCCGUACGGGUCG — higher, -0.147
- AGUCCAUUGGCGUAAUGGUAACGCGUCUCCCUCCUAAGGAGAAGAUUGCGGGUUCGAGUCCCGUACGGAGUG — lower, -0.245
- ACUCCGUUGGCGUAAUGGUAACGCGUUUCCCUCCUAAGGAGAAGAUUGCGGGUUCGAGUCCCGUAUGGAGCG — lower, -0.242
- AUUCCGUUGGCGUAAUGGUAACGCGUUUCCCUCCUAAGGAGAAGACUGCGGGUUCGAGUCCCGUAUGGAAUG — lower, -0.322
- GUUCCAUUGGCGUAAUGGUAACGCGUUUCCCUCCUAAGGAGACGACUGCGGGUUCGAGUCCCGUAAGGAUCG — lower, -0.204
- AUUCCUUUGGCGUAAUGGUAACGCGUCUCCCUCCUAAGGAGACGACUGCGGGUUCGAGUCCCGUAUGGAACG — lower, -0.232
- GUUCCUUUGGCGUAAUGGUAACGCGUCUCCCUCCUAAGGAGAAGACUGCGGGUUCGAGUCCCGUACGGGUCG — higher, -0.145
- AUUCCAUUGGCGUAAUGGUAACGCGUCUCCCUCCUAAGGAGAAGACUGCGGGUUCGAGUCCCGUAUGGAGCG — higher, -0.184
- GGUCCAUUGGCGUAAUGGUAACGCGUUUCCCUCCUAAGGAGACGACUGCGGGUUCGAGUCCCGUAAGGAACG — lower, -0.237
- GGUCCUUUGGCGUAAUGGUAACGCGUUUCCCUCCUAAGGAGAAGAUUGCGGGUUCGAGUCCCGUAAGGGGUG — lower, -0.25
- GGUCCGUUGGCGUAAUGGUAACGCGUCUCCCUCCUAAGGAGACGACUGCGGGUUCGAGUCCCGUACGGAGCG — higher, -0.182
- AUUCCUUUGGCGUAAUGGUAACGCGUCUCCCUCCUAAGGAGAAGACUGCGGGUUCGAGUCCCGUACGGAUUG — lower, -0.213
- ACUCCAUUGGCGUAAUGGUAACGCGUCUCCCUCCUAAGGAGAAGAUUGCGGGUUCGAGUCCCGUAUGGAGUG — higher, 0.0112
- GUUCCAUUGGCGUAAUGGUAACGCGUCUCCCUCCUAAGGAGACGAUUGCGGGUUCGAGUCCCGUAAGGAUUG — lower, -0.312
- GGUCCAUUGGCGUAAUGGUAACGCGUUUCCCUCCUAAGGAGACGACUGCGGGUUCGAGUCCCGUACGGGUCG — lower, -0.279
- GGUCCAUUGGCGUAAUGGUAACGCGUUUCCCUCCUAAGGAGACGACUGCGGGUUCGAGUCCCGUACGGGGCG — higher, -0.168
- AGUCCGUUGGCGUAAUGGUAACGCGUCUCCCUCCUAAGGAGACGACUGCGGGUUCGAGUCCCGUAUGGAUCG — higher, -0.185
- AGUCCGUUGGCGUAAUGGUAACGCGUUUCCCUCCUAAGGAGACGACUGCGGGUUCGAGUCCCGUAAGGAUCG — lower, -0.195
- AGUCCUUUGGCGUAAUGGUAACGCGUUUCCCUCCUAAGGAGAAGACUGCGGGUUCGAGUCCCGUAAGGAUCG — lower, -0.27
- AUUCCGUUGGCGUAAUGGUAACGCGUUUCCCUCCUAAGGAGAAGAUUGCGGGUUCGAGUCCCGUACGGAUUG — higher, -0.178
- GCUCCAUUGGCGUAAUGGUAACGCGUUUCCCUCCUAAGGAGAAGAUUGCGGGUUCGAGUCCCGUACGGGGUG — lower, -0.331
- GCUCCAUUGGCGUAAUGGUAACGCGUCUCCCUCCUAAGGAGAAGACUGCGGGUUCGAGUCCCGUAAGGGGUG — higher, -0.139
- GGUCCUUUGGCGUAAUGGUAACGCGUCUCCCUCCUAAGGAGACGACUGCGGGUUCGAGUCCCGUAAGGGGUG — lower, -0.315
- AGUCCGUUGGCGUAAUGGUAACGCGUCUCCCUCCUAAGGAGACGACUGCGGGUUCGAGUCCCGUAUGGAUUG — lower, -0.333
- ACUCCUUUGGCGUAAUGGUAACGCGUCUCCCUCCUAAGGAGAAGACUGCGGGUUCGAGUCCCGUAAGGGGCG — higher, -0.126
- AUUCCAUUGGCGUAAUGGUAACGCGUUUCCCUCCUAAGGAGAAGACUGCGGGUUCGAGUCCCGUACGGAAUG — lower, -0.238
- AGUCCGUUGGCGUAAUGGUAACGCGUCUCCCUCCUAAGGAGACGAUUGCGGGUUCGAGUCCCGUAAGGGUUG — lower, -0.233
- GUUCCUUUGGCGUAAUGGUAACGCGUCUCCCUCCUAAGGAGAAGACUGCGGGUUCGAGUCCCGUACGGAUCG — higher, -0.0758
- AGUCCUUUGGCGUAAUGGUAACGCGUCUCCCUCCUAAGGAGACGAUUGCGGGUUCGAGUCCCGUAAGGAGCG — higher, -0.178
- AGUCCGUUGGCGUAAUGGUAACGCGUCUCCCUCCUAAGGAGAAGACUGCGGGUUCGAGUCCCGUAAGGAGCG — higher, -0.114
- ACUCCGUUGGCGUAAUGGUAACGCGUCUCCCUCCUAAGGAGAAGACUGCGGGUUCGAGUCCCGUACGGAAUG — higher, -0.00448
- AGUCCUUUGGCGUAAUGGUAACGCGUCUCCCUCCUAAGGAGAAGAUUGCGGGUUCGAGUCCCGUACGGAACG — higher, -0.0886
